These results are taken from article PMC4230422 (Journal of Experimental & Clinical Cancer Research : CR, 2014).

Molecules are shown by their SMILES.

The test system of assay [1] is UM-UC-3. The experiment in a line: CellTiter-Glo ATP cell viability assay, UM-UC-3. Format: cell-based, human. To be noted: UM-UC-3, 72 h of HDAC8 inhibitor treatment. A digest of the protocol:
(§1)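 UCCs kept in DMEM GlutaMAX-I plus 10% FCS at 37°C, 5% CO2. Cells seeded in 96-well plates and grown 24 h, then given one treatment at the indicated inhibitor concentrations (10 mM DMSO stock) or DMSO for 72 h. Viable cells read as total cellular ATP by CellTiter-Glo luminescence. IC50 and dose-response curves fitted by non-linear regression.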
In general terms: In ATP-based viability assays light output follows the ATP content of the culture.

Assay [2] relates to 639-V. The experiment in a line: CellTiter-Glo ATP cell viability assay, 639-V. Format: cell-based, human. To be noted: 72 h of HDAC8 inhibitor treatment. A digest of the protocol: as §1
The subject of assay [3] is Normal Uroepithelial Control. The experiment in a line: CellTiter-Glo ATP cell viability assay, normal uroepithelial control. Format: cell-based, human. To be noted: 72 h of HDAC8 inhibitor treatment. A digest of the protocol:
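Normal urothelial cells isolated from ureters after nephrectomy, grown in keratinocyte serum-free medium with 0.25 ng/ml EGF and 12.5 μg/ml bovine pituitary extract. Seeded in 96-well plates for 24 h, then treated once with the indicated inhibitor concentrations (10 mM DMSO stock) or DMSO for 72 h. Read by CellTiter-Glo total-ATP luminescence. IC50 from non-linear regression.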

For assay [4], the system named is RT-112. Put plainly: CellTiter-Glo ATP cell viability assay, RT-112. Format: cell-based, human. To be noted: RT-112, 72 h of HDAC8 inhibitor treatment. A digest of the protocol:
as §1

In assay [5] the test system is VM-CUB1. The experiment in a line: Colony forming assay, VM-CUB1. The assay is classed as cell-based, human. To be noted: VM-CUB1, 72 h treatment at IC50 concentrations. A digest of the protocol:
(§2)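 After a single 72 h inhibitor or DMSO treatment, cells were replated at 500 to 1,000 cells per well in 6-well plates and grown 10 days. Then PBS-washed, fixed briefly in 50% methanol and 10 min in 100% methanol, and Giemsa-stained. Colony number and size measured by image analysis against the DMSO control.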

The subject of assay [6] is SW-1710. The experiment in a line: CellTiter-Glo ATP cell viability assay, SW-1710. Format: cell-based, human. To be noted: SW-1710, 72 h of HDAC8 inhibitor treatment. A digest of the protocol:
as §1

Assay [7] deals with VM-CUB1. Put plainly: CellTiter-Glo ATP cell viability assay, VM-CUB1. Format: cell-based, human. To be noted: VM-CUB1, 72 h of HDAC8 inhibitor treatment. A digest of the protocol:
as §1

In another assay the test system is acetylated α-tubulin. The experiment in a line: Western blot of acetylated α-tubulin in UCCs. Format: cell-based, human. To be noted: all cell lines, inhibitor IC50, 72 h.
Assay [8] deals with thymidylate synthase (TS). Put plainly: Western blot of thymidylate synthase in UCCs. Format: cell-based, human. To be noted: inhibitor IC50, 72 h. For orientation: Immunoblotting shows a protein as a band on a membrane.
For assay [9], the system named is urothelial cancer cell lines (UCCs). Put plainly: Cell cycle analysis by flow cytometry. The assay is classed as cell-based, human. To be noted: for G1-fraction / G2/M-arrest: VM-CUB1, SW-1710, 639-V and UM-UC-3 cells, inhibitor IC50, 72 h; for sub-G1 fraction: VM-CUB1 and SW-1710, inhibitor IC50, 72 h. A digest of the protocol:
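UCCs grown in DMEM GlutaMAX-I with 10% FCS at 37°C and 5% CO2. One inhibitor dose was given 24 h after seeding (10 mM DMSO stock), with DMSO as solvent control and the pan-HDAC inhibitor SAHA (2.5 μM). After 72 h, attached and floating cells were stained in PI buffer (50 μg/ml PI, 0.1% sodium citrate, 0.1% Triton X-100) and run on flow cytometry. Sub-G1 counted as apoptotic.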
(In general: In flow cytometry, cells or beads pass a laser one at a time.)

The test system of assay [10] is VM-CUB1. Put plainly: Wound healing migration assay, VM-CUB1. The assay is classed as cell-based, human. To be noted: VM-CUB1, IC50 concentrations, especially after 6 - 12 h.
A further assay deals with HDAC1, HDAC2 and HDAC3. The experiment in a line: Expression of other class I HDACs. Format: cell-based, human. To be noted: SW-1710 and VM-CUB1 cells, inhibitor IC50, 72 h, western blot.
Assay [11] relates to acetylated histone H3 and H4. The experiment in a line: Western blot of histone H3 and H4 acetylation. Format: cell-based, human. To be noted: for H4 acetylation: 639-V, inhibitor IC50, 72 h. A digest of the protocol:
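Histone acetylation checked after 72 h inhibitor or DMSO treatment. 1 μg of each sample run on 15% SDS-PAGE and transferred to PVDF. Probed for acetylated H3 (1:2,000), total H3 (1:1,000), acetylated H4 (1:1,000) and total H4 (1:500). Blocking in 5% milk/TBST, primary 1 h at room temperature or overnight at 4°C, HRP-conjugated secondaries.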

The subject of assay [12] is RT-112. The experiment in a line: Colony forming assay, RT-112. Format: cell-based, human. To be noted: RT-112, 72 h treatment at IC50 concentrations. A digest of the protocol: as §2
For assay [13], the system named is 639-V. Put plainly: Colony forming assay, 639-V. Format: cell-based, human. To be noted: 72 h treatment at IC50 concentrations. A digest of the protocol: as §2
In another assay the test system is HDAC6. To be noted: in vitro; cited from earlier work.
The subject of assay [14] is urothelial cancer cell lines (UCCs). Put plainly: CellTiter-Glo ATP cell viability assay, urothelial cancer cell line panel. Format: cell-based, human. To be noted: 72 h inhibitor treatment. A digest of the protocol: as §1
The subject of a further assay is p21. The experiment in a line: Western blot of p21 in UCCs. Format: cell-based, human.
The test system of assay [15] is SW-1710. Put plainly: Colony forming assay, SW-1710. Format: cell-based, human. To be noted: SW-1710, 72 h treatment at IC50 concentrations. A digest of the protocol: as §2
Assay [16] relates to UM-UC-3. The experiment in a line: Colony forming assay, UM-UC-3. The assay is classed as cell-based, human. To be noted: UM-UC-3, 72 h treatment at IC50 concentrations. A digest of the protocol: as §2
In assay [17] the test system is UM-UC-3. Put plainly: Wound healing migration assay, UM-UC-3. To be noted: UM-UC-3, IC50 concentrations, especially after 6 - 12 h. The assay is classed as cell-based, human.
A further assay has as its system PARP. The experiment in a line: Western blot of PARP cleavage in UCCs. To be noted: SW-1710, inhibitor IC50, 72 h. Format: cell-based, human.
Where [18] appears, read: VM-CUB1, SW-1710 and UM-UC-3 cells.
The mark [19] stands for this setting: SW-1710 and 639-V, inhibitor IC50, 72 h.

As a reminder, the IC50 is the concentration needed to halve the response being measured. The low end stands for inhibition by little substance, the high end for a need for much substance.

`O=C(NO)c1cccc2ccccc12` [Compound 2, 1-napthohydroxamic acid, reference compound]: the concentration for half-maximal inhibition (IC50) with UM-UC-3 [1] was not below 50 µM; in the assay on 639-V [2], not below 50 µM; in assay [3] it was not below 50 µM; in the assay on RT-112 [4] it was not below 50 µM; in the assay on RT-112 [4] (listed as c2), more than 50 µM; with SW-1710 [6] it was not below 50 µM. Further, the concentration for half-maximal inhibition (IC50) in the assay with VM-CUB1 [7] is not below 50 µM. Besides, the clonogenic growth entry with VM-CUB1 [5] is on record as “inhibited clonogenicity”.

On to `O=C(/C=C/Cc1cccc2ccccc12)NO` [Compound 5, δ-naphtyl-trans 2-butenoil hydroxamic acid], for which the half-inhibitory concentration (IC50) was 18.9 µM with UM-UC-3 [1]; 12.6 µM in the assay on 639-V [2]; 24.2 µM in [3]; 9.7 µM with RT-112 [4]; approximately 9.7 µM in the assay on RT-112 [4] (listed as c5); 20.8 µM with SW-1710 [6]. Further, the IC50 in the assay on VM-CUB1 [7] worked out at 18.7 µM. Besides, the “acetylated α-tubulin” value in the assay on acetylated α-tubulin (listed as c5) is listed as “strong increase”. The “expression of thymidylate synthase (TS)” value in assay [8] (639-V and RT-112 cells) is reported as “No effects”; in [8] (setting [18]) it was “weakly reduced”. In assay [9], the G1-fraction entry is given as “significant decrease”. Besides, the G2/M-arrest result in assay [9] is “indications of a G2/M-arrest”. For the same compound, in assay [9], the sub-G1 fraction entry is reported as “significant increase”. For the same compound, the “wound healing (relative scratch size) vs DMSO control” value with VM-CUB1 [10] and with UM-UC-3 [17] was “clear difference” in each case. Further, the “protein expression of HDAC1 and HDAC2/3” value with HDAC1, HDAC2 and HDAC3 is “slightly reduced”. Also, the H4 acetylation result in assay [11] is “slight increase”. Further, the clonogenic growth entry with RT-112 [12] is reported as “moderate reduction of colony numbers”; in the assay on VM-CUB1 [5] it was “completely abolished”; with 639-V [13], “moderate reduction of colony numbers”; in the assay with SW-1710 [15] it was “no effect”; in the assay on UM-UC-3 [16] it was “moderate reduction of colony numbers”. Further, the “inhibition of HDAC6” value in the assay on HDAC6 is listed as “do not inhibit HDAC6 efficiently”. Further, the “viability of all UCCs” value in assay [14] is “significantly reduced”. For the same compound, the p21 expression result in the assay with p21 (setting [19]) is reported as “decreased”.

On to `O=C(NO)c1ccc(-c2cccc3ccccc23)cc1` [Compound 6, 4-naphtyl-benzoil hydroxamic acid], for which the half-inhibitory concentration (IC50) in the assay on UM-UC-3 [1] was 18.2 µM; with 639-V [2], 18.6 µM; in assay [3], 10.2 µM; with RT-112 [4], 9.1 µM; with RT-112 [4] (listed as c6), approximately 9.1 µM; with SW-1710 [6], 18.8 µM. In the assay on VM-CUB1 [7], this compound registered an IC50 of 16 µM. Besides, the “acetylated α-tubulin” value in the assay on acetylated α-tubulin (listed as c6) was “strong increase”. For the same compound, the “expression of thymidylate synthase (TS)” value was “No effects” in assay [8] (639-V and RT-112 cells); “weakly reduced” in assay [8] (setting [18]). Moreover, the G1-fraction result in assay [9] was “significant decrease”. Moreover, in assay [9], the G2/M-arrest entry was “indications of a G2/M-arrest”. In assay [9], the sub-G1 fraction result is recorded as “significant increase”. Also, the “wound healing (relative scratch size) vs DMSO control” value in the assay with VM-CUB1 [10] and in the assay with UM-UC-3 [17] was “clear difference” in each case. Also, in the assay with HDAC1, HDAC2 and HDAC3, the “protein expression of HDAC1 and HDAC2/3” value is reported as “slightly reduced”. Further, the H4 acetylation result in [11] is on record as “slight increase”. Also, the clonogenic growth result in the assay on RT-112 [12] is listed as “active”; in the assay on VM-CUB1 [5] it was “most efficient”; in the assay on 639-V [13], “most efficient”; in the assay on SW-1710 [15] it was “active”; in the assay on UM-UC-3 [16], “most efficient”. Besides, the “inhibition of HDAC6” value with HDAC6 is “do not inhibit HDAC6 efficiently”. For the same compound, the “viability of all UCCs” value in assay [14] is reported as “significantly reduced”. Besides, the “cleavage of PARP” value with PARP is listed as “Increased cleavage of PARP”. The p21 expression result in the assay on p21 (setting [19]) was “decreased”; in the assay on p21 (UM-UC-3, inhibitor IC50, 72 h), “decreased”.

Consider `O=C(CCCCCCC(=O)Nc1ccccc1)NO` [SAHA, suberoylanilide hydroxamic acid, reference compound], for which the “histone H3 or H4 acetylation” value in assay [11] (SAHA control) is given as “led to a change”.
